Data set [1] is described as follows: Cytotoxicity against MDBK cells assessed as reduction in cell viability after 72 hrs by MTT assay. It is filed as cell-based, Bos taurus. The settings on record: cattle. The method, boiled down:
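MDBK cells seeded at 6 × 10^5 cells/mL in MEM-E with L-glutamine, 1 mM sodium pyruvate, kanamycin and 10% horse serum. Mock-infected cultures held with serial compound dilutions at 37 °C, 5% CO2. MTT viability read after 72 h. 50% cytotoxic concentration from linear regression as % of untreated controls. Three independent determinations.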
In general terms: Tetrazolium assays rely on reduction of a dye to a coloured formazan, in cell work by metabolically active cells.

A short description of data set [2]: Cytotoxicity against human MT4 cells assessed as reduction in cell proliferation after 96 hrs by MTT assay. It is filed as cell-based. An outline of the steps:
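MT-4 cells in exponential growth seeded at 1 × 10^5 cells/mL in RPMI-1640 with 10% FBS and penicillin/streptomycin. Cultured with serial compound dilutions at 37 °C, 5% CO2. MTT viability after 96 h. CC50 by linear regression against untreated controls. Mean of three independent determinations.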

The test system of data set [3] is Vesicular stomatitis virus. Description: Antiviral activity against VSV Indiana ATCC VR-158 infected in african green monkey Vero-76 cells after 2 days by plaque reduction assay. It is filed as functional, organism-based. The settings on record: Indiana ATCC VR-158, Vero 76, 48 h.
Data set [4] relates to Mammalian orthoreovirus 1. Description: Antiviral activity against Reovirus 1 ATCC VR- 214 infected in BHK21 cells assessed as protection against virus-induced cytopathic effect after 3 or 4 days by MTT assay. It is filed as functional, cell-based. The settings on record: Mammalian orthoreovirus 1, ATCC VR- 214, BHK-21. An outline of the steps: (§1)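 BHK-21 (YFV, Reo-1) or MDBK (BVDV) cells seeded at 5 × 10^4 or 3 × 10^4 cells/well and grown overnight to confluence. Monolayers infected at m.o.i. 0.01 in maintenance medium (MEM-Earle, 0.5% inactivated FBS). Serial compound dilutions added 2 h after infection; 37 °C for 3-4 days. Viability read by MTT. EC50 by linear regression versus untreated controls; mean of three determinations.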
A general note: Damage to the host cells serves as the signal in cytopathic effect assays.

A short description of data set [5]: Cytotoxicity against BHK21 cells assessed as reduction in cell viability after 72 hrs by MTT assay. The data set is classed as cell-based, Mesocricetus auratus, BHK-21. The conditions noted are these: hamster. The method, boiled down: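 BHK cells seeded at 1 × 10^6 cells/mL in MEM-E with L-glutamine, 1 mM sodium pyruvate, kanamycin and 10% FBS. Mock-infected cells exposed to serial dilutions of compound at 37 °C, 5% CO2, run in parallel with the antiviral assays. Viability by MTT at 72 h. CC50 by linear regression vs untreated controls. Mean of three independent determinations.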

For data set [6], the system named is Respiratory syncytial virus. Description: Antiviral activity against RSVA2 ATCC VR-1540 infected in african green monkey Vero-76 cells after 5 days by plaque reduction assay. The data set is classed as functional, organism-based. The conditions noted are these: human respiratory syncytial virus, A2 ATCC VR-1540, Vero 76, 120 h. (In a plaque reduction assay, fewer plaques than in the control indicate reduced infectivity or spread.)

The test system of data set [7] is Coxsackievirus B5. In words: Antiviral activity against CVB-5 virus Faulkner ATCC VR-185 infected in african green monkey Vero-76 cells after 3 days by plaque reduction assay. The conditions noted are these: Enterovirus B, Faulkner ATCC VR-185, Vero 76, 72 h. The data set is classed as functional, organism-based.
Data set [8] in a line: Cytotoxicity against african green monkey Vero 76 cells assessed as reduction in cell viability after 48 to 96 hrs by MTT assay. The conditions noted are these: chlorocebus sabaeus. It is filed as cell-based. The method, boiled down: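 Vero-76 cells plated at 4 × 10^5 cells/mL in D-MEM with L-glutamine, kanamycin and 10% FBS. Incubated with serial dilutions of test compounds at 37 °C, 5% CO2 for 48-96 h. Viability by MTT. CC50 by linear regression relative to untreated cells. Mean of three independent runs.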

Data set [9] has as its system Yellow fever virus. Description: Antiviral activity against YFV 17-D vaccine (Stamaril Pasteur J07B01) infected in BHK21 cells assessed as protection against virus-induced cytopathic effect after 3 or 4 days by MTT assay. The conditions noted are these: BHK-21. The data set is classed as functional, organism-based. The method, boiled down: as §1
Data set [10] has as its system Bovine viral diarrhea virus 1. Description: Antiviral activity against BVDV NADL ATCC VR-534 infected in MDBK cells assessed as protection against virus-induced cytopathic effect after 3 or 4 days by MTT assay. It is filed as functional, organism-based. The conditions noted are these: Bovine viral diarrhea virus isolates and strains, NADL ATCC VR-534, MDBK. The method, boiled down: as §1

In data set [11] the test system is Human poliovirus 1 strain Sabin. In words: Antiviral activity against Human poliovirus 1 strain Sabin 1 virus infected in african green monkey Vero-76 cells after 2 days by plaque reduction assay. It is filed as functional, organism-based. The settings on record: Enterovirus C, 1, Vero 76, 48 h.
The test system of data set [12] is Human immunodeficiency virus 1. In words: Antiviral activity against HIV-1 3B infected in human MT4 cells assessed as protection against virus-induced cytopathic effect after 4 days by MTT assay. The data set is classed as functional, organism-based. The conditions noted are these: Human immunodeficiency virus 1, 3B, MT4, 96 h. An outline of the steps: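 MT-4 cells (1 × 10^4/well in RPMI) with or without serial compound dilutions, infected with HIV-1 at 100 CCID50 (m.o.i. 0.01). After 4 days at 37 °C, protection from cytopathogenicity read by MTT. EC50 by linear regression versus untreated controls; mean of three independent determinations.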

Data set [13] has as its system Vaccinia virus. Description: Antiviral activity against VV Elstree ATCC VR-1549 infected in african green monkey Vero-76 cells after 3 days by plaque reduction assay. It is filed as functional, organism-based. The settings on record: Orthopoxvirus vaccinia, Elstree ATCC VR-1549, Vero 76, 72 h.
Data set [14] in a line: Inhibition of BVDV RNA-dependent RNA polymerase pre-incubated for preincubated for 30 mins before GTP addition and measured after 120 mins by fluorescence based microplate reader assay. The arrangement: species or system Bovine viral diarrhea virus 1. An outline of the steps:
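His-tagged BVDV NS5BΔ24 (C-terminal 24 residues deleted) from E. coli, Ni-NTA purified, 500 ng/reaction. Assay uses poly(rC) 10 µg/mL template, oligo(rG)12 0.1 µg/mL primer and 80 µM GTP. Buffer is 20 mM Tris pH 7.0, 5 mM MgCl2, 25 mM NaCl, 1 mM DTT, 5% DMSO. Threefold compound dilutions, 30 min RT preincubation, 120 min at 37 °C, EDTA stop. Product read by PicoGreen fluorescence (ex 480/em 520), as % residual activity.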

Data set [15] concerns Human alphaherpesvirus 1. In words: Antiviral activity against HSV-1 KOS ATCC VR- 1493 infected in african green monkey Vero-76 cells after 3 days by plaque reduction assay. The data set is classed as functional, organism-based. The conditions noted are these: Human alphaherpesvirus 1, KOS ATCC VR1493, Vero 76, 72 h.
Data set [16] in a line: Selectivity index, ratio of CC50 for human GS4.1 cells to EC50 for Hepatitis C virus genotype 1b replicon infected in human GS4.1 cells. The data set is classed as toxicity, cell-based. The conditions noted are these: read-out: Ratio CC50/EC50. An outline of the steps: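 Replicon GS4.1 cells 7.5 × 10^3/well with twofold dilutions (top 75 µM), 72 h at 37 °C. Replication measured by NS4A ELISA (anti-NS4A A-236, peroxidase conjugate, phenylenediamine, A492), with EC50 by four-parameter sigmoidal fit. CC50 from CellTiter 96 AQueous One in the same cells. Index taken as CC50/EC50.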

The nature of data set [17]: Cytotoxicity against human GS4.1 cells assessed as reduction in cell viability after 72 hrs by Cell Titer 96 aqueous one solution cell proliferation assay. It is filed as cell-based. The method, boiled down:
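GS4.1 cells (Huh-7 carrying an HCV genotype 1b replicon, grown with 0.5 mg/mL G418) seeded at 7.5 × 10^3 cells/well with twofold serial dilutions, top 75 µM. Incubated 72 h at 37 °C, 5% CO2. Viability by CellTiter 96 AQueous One. CC50 from % cytotoxicity vs concentration.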

For data set [18], the system named is Hepatitis C virus. In words: Antiviral activity against Hepatitis C virus genotype 1b replicon infected in human GS4.1 cells assessed as protection against virus-induced cytopathic effect after […] by ELISA. The data set is classed as functional, organism-based, Hepacivirus hominis. The method, boiled down: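 Huh-7 cells carrying the genotype 1b replicon (GS4.1) seeded at 7.5 × 10^3 cells/well in twofold serial compound dilutions (top 75 µM). Replicon-free Huh-7 served as negative control. 72 h at 37 °C. Fixed in acetone-methanol; NS4A ELISA with mouse monoclonal A-236, peroxidase anti-mouse IgG and phenylenediamine; absorbance at 492 nm. EC50 by four-parameter sigmoidal regression of % inhibition.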

The nature of data set [19]: Selectivity index, ratio of CC50 for MDBK cells to EC50 for BVDV infected in MDBK cells.

SMILES strings stand for the structures. pEC50, pIC50: −log10 of the molar value.

By CC50 is commonly meant the concentration giving 50% cytotoxicity. For orientation: pEC50 means −log10 of the EC50, conventionally taken in molar units. Usually pIC50 stands for the negative decadic logarithm of the IC50, by convention in mol/L. On to `COc1nc2cc3cccnc3c(Cl)c2nc1-c1cccs1`, for which the CC50 at 72 h in data set [1] and in [5] was > 100 µM each time. Also, in data set [2], the CC50 at 96 h is > 100 µM. Further, the pEC50 in data set [3] is < 4.00; in data set [4] it was < 4.00; in data set [6], < 4.00; in data set [7], < 4.00; in [9], < 4.00; in [10], 5.89. In addition, the pEC50 in [11], in [12], in [13] and in data set [15] was < 4.00 each time. In addition, the CC50 in data set [8] was > 100 µM. This compound showed a negative-log IC50 (pIC50) in [14] of 6.19.
Turning to `O=c1[nH]c2cc3cccnc3c(Cl)c2nc1-c1cccs1`, the figures for the CC50 at 72 h in data set [1], in data set [5] and in data set [17] were > 100 µM, > 100 µM and 21 µM, respectively. The CC50 at 96 h in data set [2] was > 100 µM. Moreover, in data set [16], the selectivity ratio worked out at 3. Moreover, the pEC50 in data set [3] is < 4.00; in [4] it was < 4.00; in data set [6] it was < 4.00; in [18], 5.12; in data set [7], < 4.00; in data set [9] it was < 4.00. The pEC50 in data set [10] was 5.22; in [11] it was < 4.00; in data set [12], < 4.00; in data set [13] it was < 4.00; in [15] it was < 4.00. The CC50 in [8] was > 100 µM. For the same compound, the “Ratio CC50/EC50” value in [19] is on record as >16.
As for `O=c1[nH]c2cc3cccnc3c(Cl)c2nc1Cc1ccccc1`, the CC50 at 72 h in [1] and in data set [5] was > 100 µM throughout. In addition, the selectivity ratio in [16] was 1. Moreover, the pEC50 was < 4.06 in [3]; < 4.00 in data set [4]; < 4.06 in [6]; < 4.19 in data set [18]; < 4.06 in data set [7]; < 4.00 in data set [9]. The pEC50 is 5.59 in data set [10]; < 4.06 in data set [11]; < 4.82 in data set [12]; < 4.06 in [13]; < 4.06 in data set [15]. For the same compound, in data set [8], the CC50 is 88 µM. In addition, the “Ratio CC50/EC50” value in data set [19] is >34.
As for `O=c1[nH]c2cc3cccnc3c(Cl)c2nc1-c1ccccc1`, the CC50 at 72 h in data set [1] and in data set [5] was > 100 µM in each case. Further, the CC50 at 96 h in data set [2] stood at 61 µM. Further, in data set [16], the selectivity ratio came out at 1. In addition, the pEC50 in [3] was < 4.00; in [4], < 4.00; in data set [6], < 4.00; in data set [18], < 4.96; in data set [7], < 4.00; in data set [9] it was < 4.00. Moreover, the pEC50 in [10] was 5.30; in data set [11], < 4.00; in data set [12], < 4.21; in data set [13], < 4.00; in data set [15], < 4.00. The CC50 in [8] is > 100 µM. Also, the “Ratio CC50/EC50” value in data set [19] is >20.
Take `O=c1c(-c2cccs2)nc2cc3cccnc3c(Cl)c2n1C1CCCCC1`: the CC50 at 72 h in [1] and in [5] was > 100 µM throughout. The 50% cytotoxic concentration (CC50) at 96 h in data set [2] is > 100 µM. Also, the pEC50 is < 4.00 in [3]; < 4.00 in data set [4]; < 4.00 in [6]; < 4.00 in data set [7]; < 4.00 in [9]; 4.82 in [10]. In addition, the pEC50 in [11], in data set [12], in data set [13] and in data set [15] was < 4.00 each time. In addition, the CC50 in [8] is > 100 µM.

Values taken from ChEMBL document CHEMBL3734708, “Synthesis, cytotoxicity and antiviral evaluation of new series of imidazo[4,5-g]quinoline and pyrido[2,3-g]quinoxalinone derivatives” (Eur J Med Chem, 2015).
